# Assay results taken from article PMC11486593 (Biochimica et biophysica acta. General subjects, 2024).
# Experiments:
# [1] = system: ShhN-induced AP activity in C3H10T1/2 cells; assay: C3H10T1/2 cell-based assay, inhibition of ShhN-induced alkaline phosphatase; design: species or system murine; conditions: dose response, 5 days
# How it was run: (§1)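 C3H10T1/2 murine embryonic fibroblasts, stimulated for 5 days with an agonist at its EC50 (human ShhN N-terminal domain, residues 24–197, at 2 μg/ml; or Smoothened agonist SAG at 100 nM), with or without the test compound in dose response. Alkaline phosphatase activity is measured as the marker of pathway activation. IC50 is obtained by non-linear regression.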
# ShhN protein = ShhN protein (Homo sapiens, UniProt Q15465); assay: Protein thermal shift assay; format: binding; conditions: ShhN 1–2 μM; compounds 1.56 to 50 μM
# How it was run: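 Differential scanning fluorimetry uses human ShhN (residues 24–197, 1–2 μM final) mixed with the kit's thermal shift buffer and dye, held on ice, with or without the test compound at 1.56–50 μM. Melt runs at a continuous ramp of […] from 25°C to 97.5°C. ΔTm is the difference in transition midpoint with versus without compound.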
# ShhN/heparin binding = ShhN/heparin binding (Homo sapiens, UniProt Q15465); assay: Solid-phase ShhN/heparin binding assay; conditions: for ShhN/flu-heparin binding IC50 of known compounds: compounds known to bind Shh, heparin binding domains or heparin, Fig. 3B
# [2] = system: ShhN-induced Gli1 and Ptch1 mRNA in C3H10T1/2 cells; assay: qRT-PCR for Gli1 and Ptch1 in C3H10T1/2 cells, ShhN-mediated induction; format: cell-based, mouse; conditions: 5 days; for Inhibition of ShhN-induced GLI1 and Ptch1 mRNA: 50 μM for compounds 4, 21 and 24, 10 μM for robotnikinin; for Decrease of ShhN-mediated induction of Gli1 and Ptch1 compared to ShhN treatment alone: 50 μM compound
# [3] = system: SAG-induced Gli1 and Ptch1 mRNA in C3H10T1/2 cells; assay: qRT-PCR for Gli1 and Ptch1 in C3H10T1/2 cells, SAG-mediated induction; format: cell-based, mouse; conditions: 5 days, 50 μM for compounds 4, 21 and 24, 10 μM for robotnikinin
# [4] = system: SAG-induced AP activity in C3H10T1/2 cells; assay: C3H10T1/2 cell-based assay, inhibition of SAG-induced alkaline phosphatase; design: species or system murine; conditions: for Inhibition of SAG-induced AP: C3H10T1/2 cells, SAG at EC50 (100 nM), 5 days; for Cytotoxicity in C3H10T1/2 cells: inferred from lack of effect in the SAG induction assay
# How it was run: as §1
# C3H10T1/2 cells = assay: Induction of AP activity in C3H10T1/2 cells by agonists; format: cell-based, murine; conditions: read-out: EC50 for induction of AP activity, 5 days
# How it was run: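 C3H10T1/2 murine embryonic fibroblasts are cultured for 24 h, then exposed to varying concentrations of ShhN protein or SAG for 5 days. Alkaline phosphatase induction is read as the activation marker, and EC50 is fitted by non-linear regression. A ShhN dose-response curve is run on every plate as an internal control.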
# Sequence of ShhN protein (Q15465 24-197): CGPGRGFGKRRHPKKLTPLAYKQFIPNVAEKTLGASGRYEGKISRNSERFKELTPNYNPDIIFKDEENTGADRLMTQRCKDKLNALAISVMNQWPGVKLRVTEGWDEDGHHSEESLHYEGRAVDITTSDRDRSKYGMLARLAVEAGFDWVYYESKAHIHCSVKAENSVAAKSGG
# Sequence of ShhN/heparin binding (Q15465 24-197): as above
Compound,Tm shift (ΔTm) on binding to ShhN (ShhN protein) [°C],Inhibition of ShhN-induced GLI1 and Ptch1 mRNA [2],Inhibition of SAG-induced GLI1 and Ptch1 mRNA [3],Inhibition of SAG-induced AP [4],further results
"Cc1ccc(C(=O)Nc2ccc(S(=O)(=O)O)c3cc(S(=O)(=O)O)cc(S(=O)(=O)O)c23)cc1NC(=O)c1cccc(NC(=O)Nc2cccc(C(=O)Nc3cc(C(=O)Nc4ccc(S(=O)(=O)O)c5cc(S(=O)(=O)O)cc(S(=O)(=O)O)c45)ccc3C)c2)c1 [Suramin, reference compound]",0.73,,,,Block of ShhN-mediated AP induction [1]: blocked
"O=C1NC(=S)N(c2ccc(F)cc2)C(=O)C1=Cc1ccco1 [Compound 7, 1-(4-Fluoro-phenyl)-5-furan-2-ylmethylene-2-thioxo-dihydro-pyrimidine-4,6-dione]",,,,,IC50 (ShhN/heparin binding): 17.5 µM
"Cc1cc(N)c2cc(NC(=O)Nc3ccc4nc(C)cc(N)c4c3)ccc2n1 [surfen, Surfen]",,,,,ShhN/flu-heparin binding IC50 of known compounds (ShhN/heparin binding): did not block binding
"O=C(C[C@@H]1C/C=C/CCC(=O)O[C@H](c2ccccc2)CNC1=O)NCc1ccc(Cl)cc1 [Robotnikinin, reference compound]",0.85,blocked,did not block,not SAG-mediated AP induction,Block of ShhN-mediated AP induction [1]: able to block ShhN-; ShhN/flu-heparin binding IC50 of known compounds (ShhN/heparin binding): did not block binding
"CCc1ccc(C2=C/C(=C/c3ccco3)C(=O)O2)cc1 [Compound 4, (3Z)-5-(4-Ethylphenyl)-3-(furan-2-ylmethylidene) furan-2-one]",1.58,significantly blocked,did not decrease,not SAG induction of AP,Decrease of ShhN-mediated induction of Gli1 and Ptch1 compared to ShhN treatment alone [2]: 6–7 fold; Cytotoxicity in C3H10T1/2 cells [4]: not cytotoxic
"O=C(NCCNC1CCCC1)c1cccs1 [Compound 24, N-[2-(Cyclopentylamino)ethyl] thiophene-2-carboxamide]",0.85,significantly blocked,did not decrease,not SAG induction of AP,Decrease of ShhN-mediated induction of Gli1 and Ptch1 compared to ShhN treatment alone [2]: 6–7 fold; Cytotoxicity in C3H10T1/2 cells [4]: not cytotoxic
CNC1CCC(N(Cc2cccc(-c3ccncc3)c2)C(=O)c2sc3ccccc3c2Cl)CC1 (centres unmarked) [SAG],,,,,EC50 (C3H10T1/2 cells): 0.1 µM
